According to ChEMBL document CHEMBL1629434, “Cholesterol-based α-phenyl-N-tert-butyl nitrone derivatives as antioxidants against light-induced retinal degeneration” (Bioorg Med Chem Lett, 2010):
Active and inactive are the calls of the source. The calls are words filed in the database; no cut-off is given here.

Columns and labels:
[1] = Solubility of the compound at 1 mM in 2% DMSO; assay type: physicochemical; settings: 1000 µM
[2] = Solubility of the compound at 1 mM in PBS; assay type: physicochemical; settings: buffer, 1000 µM
Rattus norvegicus [3] = species: Rattus norvegicus; test: Protection against light-induced photoreceptor degradation in albino rat retina exposed to bright fluorescent light assessed as reduction in ONL thickness on superior side at 1 mM, intravitreally after 24 hrs; assay type: functional, organism-based
Outline: (§1)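 Albino rats got a 2 µL intravitreal injection 18 h before 24 h exposure to bright fluorescent light. Compounds insoluble in PBS 1× at 1 mM were given in DMSO 2%; PBS-soluble ones were given in PBS 1×. Untreated-unexposed and DMSO 2% groups served as controls.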

Rattus norvegicus [4] = species: Rattus norvegicus; test: Protection against light-induced photoreceptor degradation in albino rat retina exposed to 12 hrs dark and 12 hrs light assessed as reduction in ONL thickness on superior side at 9 mM, intravitreally after 24 hrs; assay type: functional, organism-based; outline: as §1
Rattus norvegicus [5] = species: Rattus norvegicus; test: Protection against light-induced photoreceptor degradation in albino rat retina exposed to 12 hrs dark and 12 hrs light assessed as reduction in ONL thickness on inferior side at 9 mM, intravitreally after 24 hrs; assay type: functional, organism-based; outline: as §1
[6] = Half life in albino rat retina; assay type: ADME, tissue-based
Rattus norvegicus [7] = species: Rattus norvegicus; test: Protection against light-induced photoreceptor degradation in albino rat retina exposed to 12 hrs dark and 12 hrs light assessed as reduction in ONL thickness at 1 mM, intravitreally after 24 hrs; assay type: functional, organism-based; outline: as §1

solubility [1] | solubility [2] | Activity (Rattus norvegicus [3]) | Activity (Rattus norvegicus [4]) | Activity (Rattus norvegicus [5]) | half-life [6] | Activity (Rattus norvegicus [7]) | Compound
soluble | Insoluble | inactive | – | – | – | – | CC(C)CCC[C@@H](C)[C@H]1CC[C@H]2[C@@H]3CC=C4C[C@@H](OCCC(=O)NCC(C)(C)/[N+]([O-])=C/c5ccc(CNC(=O)[C@@H](O)[C@H](O)[C@H](O[C@@H]6O[C@H](CO)[C@H](O)[C@H](O)[C@H]6O)[C@@H](O)CO)cc5)CC[C@]4(C)[C@H]3CC[C@]12C
– | – | – | Active | Active | 120 min | inactive | CC(C)(C)/[N+]([O-])=C/c1ccccc1
soluble | Insoluble | Active | – | – | – | – | CC(C)CCC[C@@H](C)[C@H]1CC[C@H]2[C@@H]3CC=C4C[C@@H](OCCC(=O)NCc5ccc(/C=[N+](\[O-])C(C)(C)CNC(=O)[C@@H](O)[C@H](O)[C@H](O[C@@H]6O[C@H](CO)[C@H](O)[C@H](O)[C@H]6O)[C@@H](O)CO)cc5)CC[C@]4(C)[C@H]3CC[C@]12C
